Measured values taken from ChEMBL document CHEMBL1255304, “In vitro phenotypic susceptibility of human immunodeficiency virus type 2 clinical isolates to protease inhibitors” (Antimicrob Agents Chemother, 2008).

Assays:
[1] = tested on: Human immunodeficiency virus 2; experiment: Antiviral activity against HIV 2 subtype A clinical isolate expressing 10V/I-40D-43I-56V-70K-82F-84V-89V-90M protease gene sequence from HIV2 infected patient plasma and PBMC obtained at T2 during compound treatment measured after 3 months; type: functional, organism-based; settings: Human immunodeficiency virus 2, subtype A
Method in brief: (§1)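 Virus isolated by PBMC coculture from patient samples taken before (T0) or during (T1, T2) protease inhibitor exposure, with protease genes sequenced from plasma and PBMC isolates. Susceptibility was tested in the ANRS PBMC assay, and the 50% inhibitory concentration (IC50) was reported.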

[2] = tested on: Human immunodeficiency virus 2; experiment: Antiviral activity against HIV 2 subtype A clinical isolate expressing 54M-65E-71I-74N-90M protease gene sequence from HIV2 infected patient plasma and PBMC obtained at T1 during compound treatment measured after 13 months; type: functional, organism-based; settings: Human immunodeficiency virus 2, subtype A; method in brief: as §1
[3] = tested on: Human immunodeficiency virus 2; experiment: Antiviral activity against HIV 2 subtype B clinical isolate expressing 12Q-14R-17G/D-19P-61N-62I-92A protease gene sequence from HIV2 infected patient plasma and PBMC obtained before compound treatment measured after 13 months; type: functional, organism-based; settings: Human immunodeficiency virus 2, subtype B\r\n; method in brief: as §1
[4] = tested on: Human immunodeficiency virus 2; experiment: Antiviral activity against HIV 2 subtype H expressing 10I-34E-40P-41Y-60H-63N-70T-73G-82F-89L-92E protease gene sequence from HIV2 infected patient plasma and PBMC obtained at T1 during compound treatment measured after 13 months; type: functional, organism-based; settings: Human immunodeficiency virus 2, subtype H; method in brief: as §1
[5] = tested on: Human immunodeficiency virus 2; experiment: Antiviral activity against HIV 2 subtype A clinical isolate expressing 14H-40D-70K-72R/K-91T/S protease gene sequence from HIV2 infected patient plasma and PBMC obtained before compound treatment measured after 13 months; type: functional, organism-based; settings: Human immunodeficiency virus 2, subtype A; method in brief: as §1
[6] = tested on: Human immunodeficiency virus 2; experiment: Antiviral activity against HIV 2 subtype B clinical isolate expressing 12T-14Y-19P-40N-41D-61N-62I-96S-99L protease gene sequence from HIV2 infected patient plasma and PBMC obtained before compound treatment measured after 13 months; type: functional, organism-based; settings: Human immunodeficiency virus 2, subtype B\r\n; method in brief: as §1
[7] = tested on: Human immunodeficiency virus 2; experiment: Antiviral activity against HIV 2 subtype A clinical isolate expressing 14H-60K/N-65E protease gene sequence from HIV2 infected patient plasma and PBMC obtained before compound treatment measured after 13 months; type: functional, organism-based; settings: Human immunodeficiency virus 2, subtype A; method in brief: as §1
[8] = tested on: Human immunodeficiency virus 2; experiment: Antiviral activity against HIV 2 subtype A clinical isolate expressing 10I-40D-43I-70K-82F-84V-85L-89V-90M-91T/L-98N/K protease gene sequence from HIV2 infected patient plasma and PBMC obtained at T1 during compound treatment measured after 13 months; type: functional, organism-based; settings: Human immunodeficiency virus 2, subtype A; method in brief: as §1
[9] = tested on: Human immunodeficiency virus 2; experiment: Antiviral activity against HIV 2 subtype A clinical isolate expressing 10I-17D-40D-43I-46V-66V/A-70R/K protease gene sequence from HIV2 infected patient plasma and PBMC obtained before compound treatment measured after 13 months; type: functional, organism-based; settings: Human immunodeficiency virus 2, subtype A; method in brief: as §1
[10] = tested on: Human immunodeficiency virus 2; experiment: Antiviral activity against HIV 2 subtype A clinical isolate expressing 5L/F-14Y/H-17G/D-43T-54I/M-62V/A-70R/K-71I protease gene sequence from HIV2 infected patient plasma and PBMC obtained at T1 during compound treatment measured after 13 months; type: functional, organism-based; settings: Human immunodeficiency virus 2, subtype A; method in brief: as §1
[11] = tested on: Human immunodeficiency virus 2; experiment: Antiviral activity against HIV 2 subtype B clinical isolate expressing 14Y-61N-99L protease gene sequence from HIV2 infected patient plasma and PBMC obtained before compound treatment measured after 13 months; type: functional, organism-based; settings: Human immunodeficiency virus 2, subtype B\r\n; method in brief: as §1
[12] = (§2) Antiviral activity against Human immunodeficiency virus type 1 (BRU ISOLATE) after […]; type: functional; settings: Human immunodeficiency virus 1
[13] = tested on: Human immunodeficiency virus type 1 (BRU ISOLATE); experiment: as §2; type: functional
[14] = tested on: Human immunodeficiency virus 2; experiment: Antiviral activity against Human immunodeficiency virus type 2 (ISOLATE ROD) after 13 months; type: functional, organism-based; settings: Human immunodeficiency virus 2, ISOLATE ROD
Method in brief: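 Reference strain ROD was tested in the ANRS PBMC assay alongside the clinical isolates, and the 50% inhibitory concentration (IC50) was reported.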

[15] = tested on: Human immunodeficiency virus 2; experiment: Antiviral activity against HIV 2 subtype H expressing 10I-40P-41Y-60H-63N-70T-73G-89L-92E protease gene sequence from HIV2 infected patient plasma and PBMC obtained before compound treatment measured after 13 months; type: functional, organism-based; settings: Human immunodeficiency virus 2, subtype H; method in brief: as §1
[16] = tested on: Human immunodeficiency virus 2; experiment: Antiviral activity against HIV 2 subtype B clinical isolate expressing 14Y-19P-61N-64V-71I-90M-95I protease gene sequence from HIV2 infected patient plasma and PBMC obtained at T2 during compound treatment measured after 3 months; type: functional, organism-based; settings: Human immunodeficiency virus 2, subtype B\r\n; method in brief: as §1
[17] = tested on: Human immunodeficiency virus 2; experiment: Antiviral activity against HIV 2 subtype A clinical isolate expressing 14H-17D-43T-68N/D protease gene sequence from HIV2 infected patient plasma and PBMC obtained before compound treatment measured after 13 months; type: functional, organism-based; settings: Human immunodeficiency virus 2, subtype A; method in brief: as §1
[18] = tested on: Human immunodeficiency virus 2; experiment: Antiviral activity against HIV 2 subtype B clinical isolate expressing 14Y-19P-33I-61N-71I-75M-84V-90M protease gene sequence from HIV2 infected patient plasma and PBMC obtained at T1 during compound treatment measured after 13 months; type: functional, organism-based; settings: Human immunodeficiency virus 2, subtype B\r\n; method in brief: as §1
[19] = tested on: Human immunodeficiency virus 2; experiment: Antiviral activity against HIV 2 subtype A clinical isolate expressing 10I-17D-40D-43I-45K/R-46V-54M-64I/V-69K/R-71V/I-90M protease gene sequence from HIV2 infected patient plasma and PBMC obtained at T1 during compound treatment measured after 13 months; type: functional, organism-based; settings: Human immunodeficiency virus 2, subtype A; method in brief: as §1

SMILES: CC(C)CN(C[C@@H](O)[C@H](Cc1ccccc1)NC(=O)O[C@H]1CCOC1)S(=O)(=O)c1ccc(N)cc1 [AMPRENAVIR]
- IC50 [1]: 12 µM
- IC90 [1]: 95 µM
- IC50 [2]: 4 µM
- IC90 [2]: 60 µM
- IC50 [3]: 0.4 µM
- IC90 [3]: 2.8 µM
- IC50 [4]: 10 µM
- IC90 [4]: 82 µM
- IC50 [5]: 0.3 µM
- IC90 [5]: 1.6 µM
- IC50 [6]: 0.4 µM
- IC90 [6]: 2.4 µM
- IC50 [7]: 0.9 µM
- IC90 [7]: 6.8 µM
- IC50 [8]: 12 µM
- IC90 [8]: 96 µM
- IC50 [9]: 0.4 µM
- IC90 [9]: 3.5 µM
- IC50 [10]: 4.4 µM
- IC90 [10]: 13 µM
- IC50 [11]: 0.6 µM
- IC90 [11]: 4.6 µM
- IC50 [12]: 0.02 µM
- IC90 [13]: 0.2 µM
- IC50 [14]: 0.6 µM
- IC90 [14]: 4.6 µM
- IC50 [15]: 0.9 µM
- IC90 [15]: 2.7 µM
- IC50 [16]: 17 µM
- IC90 [16]: 140 µM
- IC50 [17]: 0.6 µM
- IC90 [17]: 3.8 µM
- IC50 [18]: 14 µM
- IC90 [18]: 110 µM
- IC50 [19]: 9.5 µM
- IC90 [19]: 31 µM
